The list is not random: actives were taken first. Their share in the collection is about 8.7%.
PTK2B oligo ant – antagonists of human Pyk2 oligomerization | Q14289 | Q293 cells, Pyk2 FERM NanoBiT luminescence; stronger effect = lower value | z-score (the deposit names both 25 µM and 10 µM) | actives 0.83% (n = 99,000);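 active means Z-score of -3 or lower, scaled per plate to the spread of control and sample wells; inactive means z-score above -3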;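 further: negative z-score means lost luminescence so less FERM oligomerization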
Target sequence (Q14289 whole entry, looked up): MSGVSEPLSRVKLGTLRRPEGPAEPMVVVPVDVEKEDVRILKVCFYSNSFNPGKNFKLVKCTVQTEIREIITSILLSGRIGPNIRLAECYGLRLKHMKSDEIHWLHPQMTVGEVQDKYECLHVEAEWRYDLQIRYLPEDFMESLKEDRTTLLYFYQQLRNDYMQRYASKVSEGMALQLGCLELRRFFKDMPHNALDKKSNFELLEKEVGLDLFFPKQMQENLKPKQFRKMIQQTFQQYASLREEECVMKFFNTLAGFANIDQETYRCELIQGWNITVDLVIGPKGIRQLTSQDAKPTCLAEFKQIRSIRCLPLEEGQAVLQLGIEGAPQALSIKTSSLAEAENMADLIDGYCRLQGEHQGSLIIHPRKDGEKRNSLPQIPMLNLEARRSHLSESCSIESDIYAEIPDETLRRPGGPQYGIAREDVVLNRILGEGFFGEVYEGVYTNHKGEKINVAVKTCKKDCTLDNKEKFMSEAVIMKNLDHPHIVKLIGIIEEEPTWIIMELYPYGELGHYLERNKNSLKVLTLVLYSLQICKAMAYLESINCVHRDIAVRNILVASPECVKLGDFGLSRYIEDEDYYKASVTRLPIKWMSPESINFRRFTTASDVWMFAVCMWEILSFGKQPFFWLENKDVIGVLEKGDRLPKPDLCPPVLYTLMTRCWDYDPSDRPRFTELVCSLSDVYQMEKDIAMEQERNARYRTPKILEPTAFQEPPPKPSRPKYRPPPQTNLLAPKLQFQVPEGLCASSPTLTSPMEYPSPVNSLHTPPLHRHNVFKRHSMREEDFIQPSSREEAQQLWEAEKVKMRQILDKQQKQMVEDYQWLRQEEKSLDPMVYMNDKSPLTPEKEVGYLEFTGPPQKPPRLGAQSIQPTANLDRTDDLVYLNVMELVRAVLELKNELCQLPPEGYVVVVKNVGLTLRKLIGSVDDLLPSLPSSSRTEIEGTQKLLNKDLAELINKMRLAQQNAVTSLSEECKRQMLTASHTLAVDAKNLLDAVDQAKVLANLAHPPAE
PostGolgi ctrl – yeast control strain growth, post-Golgi counter-screen; efflux-deficient yeast background strain, growth absorbance A615, 16 h; inhibition, % at 10 µM; actives 5% (n = 98,000); AID 738
Ecoli WT expand – growth inhibitors of E. coli BW25113 wild type; growth inhibition, % at 100 µM; AID 710; OD600 absorbance; actives 0.15% (n = 98,000);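 active means growth inhibition above about 50% at one test dose, limit read from the data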;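 further: growth measured after 20 h incubation at 37 °C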
Cav32 inh – human Cav3.2 channel inhibition, primary screen; actives 4% (n = 100,000); Cav3.2-expressing cells, Fluo-4 calcium fluorescence FDSS; stronger effect = lower value; B-score at 10 µM; AID 449739;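 active means single-dose well whose peak fluorescence ratio is a statistical outlier from its plate by either plate-standardised score or position-corrected B-score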
tolC growth inh – blocks growth of E. coli BW25113 tolC mutant | AID 573 | OD615 | growth inhibition, % at 10 µM (by protocol) | actives 2.2% (n = 65,000);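 active means growth inhibition at or above a cutoff equal to the mean over every tested compound plus 3 SD, cut at about 60% in these data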;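 further: growth measured after 20 h incubation at 37 °C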
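Material: E. coli BW25113 ΔtolC::kan, tolC deletion mutant strain. Measure: percent growth inhibition. Schedule: 37 °C, 20 h exposure. Doses: single-point testing at 10 µM. Signal: A615 absorbance measurement. Buffer or medium: kanamycin-containing LB broth (50 µg/mL).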
PostGolgi yeast – growth inhibition of a yeast mutant, post-Golgi transport screen. actives 0.9% (n = 98,000). post-Golgi transport phenotypic cell assay. inhibition, % at 10 µM;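 further: yeast cells grown in 1536-well plates; yeast grown about 18 h at 30C before absorbance read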
The depositor's hits bear a star; . = no result given. Unless noted, no stated cut-off is given here; in the data, active means inhibition above about 30%; inactive means the rest.

SMILES	PTK2B oligo ant	PostGolgi ctrl	Ecoli WT expand	Cav32 inh	tolC growth inh	PostGolgi yeast
CCOC(=O)c1cnn(-c2nc(-c3cccc(F)c3)cs2)c1C(F)(F)F	-0.77	11.2	-8.0	1.59	.	18.1
O=c1[nH]cnc2nn(-c3ccccc3)nc12	1.05	7.2	-18.0	-3.74*	-26.4	-2.0
C=CCn1c(SCC(=O)NCCCC)nc2scc(-c3ccco3)c2c1=O	0.5	9.7	-6.0	-2.74*	16.6	-0.6
COC(=O)CCN(C1CCCCC1)S(=O)(=O)c1ccc(S(=O)(=O)NC2CCCCC2)cc1	-0.98	14.7	-12.0	-5.86*	.	-5.0
COc1cc(S(=O)(=O)N2CCC(O)(c3cccc(C(F)(F)F)c3)CC2)ccc1-n1cnnn1	-0.65	3.2	-10.0	-3.13	100.0*	-9.5
CC(C)C(O)P(=O)(OCc1ccccc1)c1ccc(N(C)C)cc1 (stereo not drawn)	1.07	-0.2	3.0	0.247	-4.0	-8.2
Cc1cc(C)n2nc(SC3CCCCN(C(=O)c4ccc(F)cc4)C3=O)nc2n1 (stereo not drawn)	-0.09	14.6	3.0	0.115	-5.2	1.0
Cc1cccc(Nc2nc(NCc3ccco3)nc(N3CCOCC3)n2)c1	-0.81	0.7	-13.0	-4.66*	61.9*	2.6
Cc1ccc2cc(CN(Cc3ccco3)C(=O)C3CCCCC3)c(=O)[nH]c2c1C	-1.06	35.2*	-3.0	-1.49	-3.7	13.2
CCc1cccc(NC(=O)CCc2nc(-c3cccs3)no2)c1	.	22.4	6.0	-7.07*	18.0	5.5
C=CCn1c(SCC(=O)Nc2cc3oc4ccccc4c3cc2OC)nnc1-c1cnccn1	-1.83	7.0	-1.0	-4.19*	-5.8	-6.2
CCCCCCCC(=O)NNC(=O)Cc1ccccc1	0	-4.3	-8.0	0.0121	.	-2.0
CCOC(=O)N1CCC(NC(=O)c2ccc3c(=O)n4c(nc3c2)CCCC4)CC1	0.75	6.0	5.0	0.399	-15.5	-0.2
Cc1ccc(NC(=O)N2CCC(O)(c3ccc(Cl)cc3)CC2)cc1	-0.55	14.9	-1.0	-4.27*	19.6	6.9
CC(C)N(Cc1nc(-c2ccccc2)no1)C(=O)c1ccc(Cl)cc1	.	10.4	-5.0	-3.89	68.2*	-0.3
Cc1cc(C)cc(-n2c(C)cc(/C=N/NC(=O)CSc3ncccn3)c2C)c1	-0.54	18.1	8.0	-6.78*	.	41.2*
O=C(COc1ccc(Cl)cc1)Nc1ccc(N2CCN(C(=O)c3ccco3)CC2)cc1	-1.24	13.2	-6.0	1.11	.	88.2*
O=C1/C(=C\c2cccnc2)CCc2ccccc21	0.22	13.5	5.0	.	.	3.1
COc1ccccc1N1CCN(CC(=O)c2c(C)[nH]c3cc(C)ccc23)CC1	-1.01	3.2	-1.0	-4.21*	40.6	2.4
COC(=O)C1=C(N)n2c(s/c(=C\c3cccnc3)c2=O)=C(C(=O)OC)C1c1cccnc1 (stereo not drawn)	.	9.6	-3.0	1.83	-5.6	-14.4
NC(=O)c1c(NC(=O)c2cccs2)sc2c1CCCCCC2	-2.8	68.1*	-6.0	0.367	29.8	9.9
CCc1cc2c3c(c(=O)oc2cc1OC)CCCC3	-0.82	49.1*	-6.0	-1.09	32.1	-1.6
Cc1ccc(-c2nc3ncccc3o2)cc1NC(=O)c1cc2ccccc2o1	-0.83	7.9	-8.0	-1.25	5.3	-1.7
COc1ccccc1N1CCN(C(c2cccs2)C(C)NS(=O)(=O)c2ccccc2)CC1 (stereo not drawn)	.	6.5	-18.0	-2.99	30.6	-8.7
C#CCn1c(S(=O)(=O)Cc2ccc(F)cc2)nc(-c2ccccc2)c1-c1ccccc1	-2.43	24.8	-26.0	-3.8*	.	-8.8
SMILES	PTK2B oligo ant	PostGolgi ctrl	Ecoli WT expand	Cav32 inh	tolC growth inh	PostGolgi yeast
CCCCOc1ccc(Cl)cc1CSc1n[nH]c(C)n1	-2.17	13.1	1.0	-3.49	.	-16.9
Cc1cc(C)n(CC(O)CN2c3ccccc3Sc3ccccc32)n1 (stereo not drawn)	-1.51	43.2*	-20.0	-6.33*	40.5	-0.3
CCCC(=O)Nc1nc2ccc(NC(=O)c3ccc(Br)o3)cc2s1	-2.59	40.8*	-14.0	.	1.6	-4.4
Cc1cc2ncn(C3CC(=O)N(Cc4ccccc4)C3=O)c2cc1C (stereo not drawn)	-1	39.7*	1.0	-0.154	14.0	4.9
COc1cccc(OC)c1C(=O)NC(=S)N1CCN(c2ccc(C(F)(F)F)cc2[N+](=O)[O-])CC1	-0.08	5.5	-10.0	-5.5*	.	-1.0
CCOC(=O)c1[nH]c2ccc(F)cc2c1NC(=O)CN1CCN(C/C=C/c2ccccc2)CC1	0.12	12.3	0.0	.	98.0*	-2.9
Cc1cccc(C)c1-n1c(C)cc(/C=N/NC(N)=S)c1C	-0.24	27.7	1.0	-5.91*	.	3.5
C/C(CC(=O)Nc1cccc2c1CCCC2)=N\NC(=O)c1ccccc1N	0.56	32.0*	-1.0	-0.62	.	16.5
O=C(Nc1sc2c(c1C(=O)O)CCC2)c1cccs1	0.61	1.8	-3.0	.	76.1*	-4.9
O=C(c1ccco1)N1CCN(Cc2ccc(Cl)cc2)CC1	0.44	35.2*	13.0	.	-1.2	-3.8
CS(=O)(=O)N(CC(=O)Nc1cccc(Cl)c1)c1ccccc1Cl	-1.12	6.2	12.0	-3.43	.	-6.8
COC(=O)c1ccccc1S(=O)(=O)Nc1ccc2cn[nH]c2c1	-0.38	11.3	0.0	-0.232	-4.4	18.5
Nc1nc(SCc2ccccc2)ns1	0.62	18.6	11.0	0.24	3.7	-5.7
CC(C)(C)OC(=O)NCCCCCc1nnc(SCC(=O)Nc2cccc(Cl)c2)o1	-0.21	11.1	4.0	-7.32*	31.7	3.8
COc1cc2c(cc1NC(=O)CSc1ccc(C)cc1)oc1ccccc12	-0.62	3.7	-24.0	-0.661	.	-2.8
CCOc1ccccc1OCC(=O)Nc1nnc(COC)s1	-0.79	3.0	-16.0	0.0873	7.2	-5.1
COc1ccc(OC)c(NC(=O)CSc2nnc(C)n2Cc2ccccc2)c1	0.27	9.7	-2.0	1.18	17.1	-8.2
CCOC(=O)c1ccc(S(=O)(=O)Nc2ccc3cn[nH]c3c2)cc1	-3.01*	-5.8	13.0	-0.666	.	-5.0
O=C(CN(Cc1cccs1)C(=O)CSc1nnc(COc2ccccc2)o1)NC1CCCCC1	0.07	.	.	-0.224	.	.
COc1cccc2c1C(=O)c1c(O)c3c(c(O)c1C2=O)C[C@@](O)(C(=O)CO)C[C@@H]3O[C@H]1C[C@H](N)[C@H](O)[C@H](C)O1	.	.	.	-5.74*	11.6	.
O=C(CNS(=O)(=O)c1ccc(Br)s1)NCC1COc2ccccc2O1 (stereo not drawn)	0.78	95.4*	4.0	-2.8	-10.0	68.3*
Cc1ccc2[nH]c(=O)c(CN(CCN3CCOCC3)C(=O)Nc3ccccc3F)cc2c1	0.44	46.1*	-5.0	0.638	-7.7	-0.2
CCOC(=O)C1CCCn2c1nc1sc3c(c1c2=O)CCCC3 (stereo not drawn)	0.69	38.2*	14.0	0.34	-1.0	-6.6
Cc1cc(C(=O)NCc2ccco2)no1	1.1	11.2	14.0	0.242	.	30.3*
O=C(Cn1cnc2c(nnn2Cc2ccccc2F)c1=O)NCc1ccco1	-0.15	-3.0	-2.0	.	3.4	-4.2
